Measured values taken from ChEMBL document CHEMBL2057083, “Development of new carbon-11 labelled radiotracers for imaging GABAA- and GABAB-benzodiazepine receptors” (Bioorg Med Chem, 2012).

Experiments:
[1] = Lipophilicity, log D in octanol/buffer at pH 7.4 by shake-flask method
Cerebellum [2] = experiment: Biodistribution in Sprague-Dawley rat cerebellum at 37 MBq, iv measured 5 mins post injection; format: ADME, organism-based; settings: in vivo
Cerebellum [3] = experiment: Biodistribution in Sprague-Dawley rat cerebellum at 37 MBq, iv measured 15 mins post injection; format: ADME, organism-based; settings: in vivo, 0.25 h
Cerebellum [4] = experiment: Biodistribution in Sprague-Dawley rat cerebellum at 37 MBq, iv measured 30 mins post injection; format: ADME, organism-based; settings: in vivo, 0.5 h
Cerebellum [5] = experiment: Biodistribution in Sprague-Dawley rat cerebellum at 37 MBq, iv measured 60 mins post injection; format: ADME, organism-based; settings: in vivo, 1 h
Hippocampus [6] = experiment: Biodistribution in Sprague-Dawley rat hippocampus at 37 MBq, iv measured 5 mins post injection; format: ADME, organism-based; settings: in vivo
Hippocampus [7] = experiment: Biodistribution in Sprague-Dawley rat hippocampus at 37 MBq, iv measured 15 mins post injection; format: ADME, organism-based; settings: in vivo, 0.25 h
Hippocampus [8] = experiment: Biodistribution in Sprague-Dawley rat hippocampus at 37 MBq, iv measured 30 mins post injection; format: ADME, organism-based; settings: in vivo, 0.5 h
Hippocampus [9] = experiment: Biodistribution in Sprague-Dawley rat hippocampus at 37 MBq, iv measured 60 mins post injection; format: ADME, organism-based; settings: in vivo, 1 h
Striatum [10] = experiment: Biodistribution in Sprague-Dawley rat striatum at 37 MBq, iv measured 5 mins post injection; format: ADME, organism-based; settings: in vivo
Striatum [11] = experiment: Biodistribution in Sprague-Dawley rat striatum at 37 MBq, iv measured 15 mins post injection; format: ADME, organism-based; settings: in vivo, 0.25 h
Striatum [12] = experiment: Biodistribution in Sprague-Dawley rat striatum at 37 MBq, iv measured 30 mins post injection; format: ADME, organism-based; settings: in vivo, 0.5 h
Striatum [13] = experiment: Biodistribution in Sprague-Dawley rat striatum at 37 MBq, iv measured 60 mins post injection; format: ADME, organism-based; settings: in vivo, 1 h
Rattus norvegicus [14] = experiment: Biodistribution in Sprague-Dawley rat cortex (front) at 37 MBq, iv measured 5 mins post injection; format: ADME, organism-based; settings: in vivo
Rattus norvegicus [15] = experiment: Biodistribution in Sprague-Dawley rat cortex (front) at 37 MBq, iv measured 15 mins post injection; format: ADME, organism-based; settings: in vivo, 0.25 h
Rattus norvegicus [16] = experiment: Biodistribution in Sprague-Dawley rat cortex (front) at 37 MBq, iv measured 30 mins post injection; format: ADME, organism-based; settings: in vivo, 0.5 h
Rattus norvegicus [17] = experiment: Biodistribution in Sprague-Dawley rat cortex (front) at 37 MBq, iv measured 60 mins post injection; format: ADME, organism-based; settings: in vivo, 1 h
Rattus norvegicus [18] = experiment: Biodistribution in Sprague-Dawley rat cortex (rest) at 37 MBq, iv measured 5 mins post injection; format: ADME, organism-based; settings: in vivo
Rattus norvegicus [19] = experiment: Biodistribution in Sprague-Dawley rat cortex (rest) at 37 MBq, iv measured 15 mins post injection; format: ADME, organism-based; settings: in vivo, 0.25 h
Rattus norvegicus [20] = experiment: Biodistribution in Sprague-Dawley rat cortex (rest) at 37 MBq, iv measured 30 mins post injection; format: ADME, organism-based; settings: in vivo, 0.5 h
Rattus norvegicus [21] = experiment: Biodistribution in Sprague-Dawley rat cortex (rest) at 37 MBq, iv measured 60 mins post injection; format: ADME, organism-based; settings: in vivo, 1 h
Brain [22] = experiment: Biodistribution in Sprague-Dawley rat rest of brain at 37 MBq, iv measured 5 mins post injection; format: ADME, organism-based; settings: in vivo
Brain [23] = experiment: Biodistribution in Sprague-Dawley rat rest of brain at 37 MBq, iv measured 15 mins post injection; format: ADME, organism-based; settings: in vivo, 0.25 h
Brain [24] = experiment: Biodistribution in Sprague-Dawley rat rest of brain at 37 MBq, iv measured 30 mins post injection; format: ADME, organism-based; settings: in vivo, 0.5 h
Brain [25] = experiment: Biodistribution in Sprague-Dawley rat rest of brain at 37 MBq, iv measured 60 mins post injection; format: ADME, organism-based; settings: in vivo, 1 h
Blood [26] = experiment: Biodistribution in Sprague-Dawley rat blood at 37 MBq, iv measured 5 mins post injection; format: ADME, organism-based; settings: in vivo
Blood [27] = experiment: Biodistribution in Sprague-Dawley rat blood at 37 MBq, iv measured 15 mins post injection; format: ADME, organism-based; settings: in vivo, 0.25 h
Blood [28] = experiment: Biodistribution in Sprague-Dawley rat blood at 37 MBq, iv measured 30 mins post injection; format: ADME, organism-based; settings: in vivo, 0.5 h
Blood [29] = experiment: Biodistribution in Sprague-Dawley rat blood at 37 MBq, iv measured 60 mins post injection; format: ADME, organism-based; settings: in vivo, 1 h
Thalamus [30] = experiment: Biodistribution in Sprague-Dawley rat thalamus at 37 MBq, iv measured 2 mins post injection; format: ADME, organism-based; settings: in vivo
Thalamus [31] = experiment: Biodistribution in Sprague-Dawley rat thalamus at 37 MBq, iv measured 5 mins post injection; format: ADME, organism-based; settings: in vivo
Method in brief: (§1)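 Conscious rats received the radiotracer by tail-vein injection and were killed by decapitation at the stated time. Brains were removed, and regions were excised, blotted, weighed and counted for radioactivity. Uptake is given as decay-corrected %ID/g.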

Thalamus [32] = experiment: Biodistribution in Sprague-Dawley rat thalamus at 37 MBq, iv measured 15 mins post injection; format: ADME, organism-based; settings: in vivo, 0.25 h; method in brief: as §1
Thalamus [33] = experiment: Biodistribution in Sprague-Dawley rat thalamus at 37 MBq, iv measured 30 mins post injection; format: ADME, organism-based; settings: in vivo, 0.5 h; method in brief: as §1
Thalamus [34] = experiment: Biodistribution in Sprague-Dawley rat thalamus at 37 MBq, iv measured 60 mins post injection; format: ADME, organism-based; settings: in vivo, 1 h; method in brief: as §1
Rattus norvegicus [35] = experiment: Biodistribution in Sprague-Dawley rat hipothalamus at 37 MBq, iv measured 2 mins post injection; format: ADME, organism-based, Hypothalamus; settings: in vivo
Rattus norvegicus [36] = experiment: Biodistribution in Sprague-Dawley rat hipothalamus at 37 MBq, iv measured 5 mins post injection; format: ADME, organism-based, Hypothalamus; settings: in vivo; method in brief: as §1
Rattus norvegicus [37] = experiment: Biodistribution in Sprague-Dawley rat hipothalamus at 37 MBq, iv measured 15 mins post injection; format: ADME, organism-based, Hypothalamus; settings: in vivo, 0.25 h; method in brief: as §1
Rattus norvegicus [38] = experiment: Biodistribution in Sprague-Dawley rat hipothalamus at 37 MBq, iv measured 30 mins post injection; format: ADME, organism-based, Hypothalamus; settings: in vivo, 0.5 h; method in brief: as §1
Rattus norvegicus [39] = experiment: Biodistribution in Sprague-Dawley rat hipothalamus at 37 MBq, iv measured 60 mins post injection; format: ADME, organism-based, Hypothalamus; settings: in vivo, 1 h; method in brief: as §1
Cerebellum [40] = experiment: Biodistribution in Sprague-Dawley rat cerebellum at 37 MBq, iv measured 2 mins post injection; format: ADME, organism-based; settings: in vivo
Hippocampus [41] = experiment: Biodistribution in Sprague-Dawley rat hippocampus at 37 MBq, iv measured 2 mins post injection; format: ADME, organism-based; settings: in vivo
Striatum [42] = experiment: Biodistribution in Sprague-Dawley rat striatum at 37 MBq, iv measured 2 mins post injection; format: ADME, organism-based; settings: in vivo
Rattus norvegicus [43] = experiment: Biodistribution in Sprague-Dawley rat cortex (front) at 37 MBq, iv measured 2 mins post injection; format: ADME, organism-based; settings: in vivo
Rattus norvegicus [44] = experiment: Biodistribution in Sprague-Dawley rat cortex (rest) at 37 MBq, iv measured 2 mins post injection; format: ADME, organism-based; settings: in vivo
Brain [45] = experiment: Biodistribution in Sprague-Dawley rat rest of brain at 37 MBq, iv measured 2 mins post injection; format: ADME, organism-based; settings: in vivo
Blood [46] = experiment: Biodistribution in Sprague-Dawley rat blood at 37 MBq, iv measured 2 mins post injection; format: ADME, organism-based; settings: in vivo

## Cc1nc(O[11CH3])ccc1-c1cccc2c(N)c3c(nc12)CN(C1CCC1)C3=O
[1]
  logD: 4.12

## CC(NCCC(c1ccccc1)c1ccccc1)c1ccc(O[11CH3])c(Cl)c1 (racemic)
Cerebellum [2]
  Drug uptake: 0.14 % ID/g
Cerebellum [3]
  Drug uptake: 0.12 % ID/g
Cerebellum [4]
  Drug uptake: 0.13 % ID/g
Cerebellum [5]
  Drug uptake: 0.11 % ID/g
Hippocampus [6]
  Drug uptake: 0.1 % ID/g
Hippocampus [7]
  Drug uptake: 0.1 % ID/g
Hippocampus [8]
  Drug uptake: 0.11 % ID/g
Hippocampus [9]
  Drug uptake: 0.11 % ID/g
Striatum [10]
  Drug uptake: 0.11 % ID/g
Striatum [11]
  Drug uptake: 0.12 % ID/g
Striatum [12]
  Drug uptake: 0.12 % ID/g
Striatum [13]
  Drug uptake: 0.11 % ID/g
Rattus norvegicus [14]
  Drug uptake: 0.13 % ID/g
Rattus norvegicus [15]
  Drug uptake: 0.14 % ID/g
Rattus norvegicus [16]
  Drug uptake: 0.14 % ID/g
Rattus norvegicus [17]
  Drug uptake: 0.13 % ID/g
Rattus norvegicus [18]
  Drug uptake: 0.13 % ID/g
Rattus norvegicus [19]
  Drug uptake: 0.13 % ID/g
Rattus norvegicus [20]
  Drug uptake: 0.13 % ID/g
Rattus norvegicus [21]
  Drug uptake: 0.13 % ID/g
Brain [22]
  Drug uptake: 0.11 % ID/g
Brain [23]
  Drug uptake: 0.11 % ID/g
Brain [24]
  Drug uptake: 0.12 % ID/g
Brain [25]
  Drug uptake: 0.11 % ID/g
Blood [26]
  Drug uptake: 0.12 % ID/g
Blood [27]
  Drug uptake: 0.87 % ID/g
Blood [28]
  Drug uptake: 0.09 % ID/g
Blood [29]
  Drug uptake: 0.13 % ID/g
Thalamus [30]
  Drug uptake: 0.1 % ID/g
Thalamus [31]
  Drug uptake: 0.12 % ID/g
Thalamus [32]
  Drug uptake: 0.13 % ID/g
Thalamus [33]
  Drug uptake: 0.12 % ID/g
Thalamus [34]
  Drug uptake: 0.14 % ID/g
Rattus norvegicus [35]
  Drug uptake: 0.11 % ID/g
Rattus norvegicus [36]
  Drug uptake: 0.11 % ID/g
Rattus norvegicus [37]
  Drug uptake: 0.1 % ID/g
Rattus norvegicus [38]
  Drug uptake: 0.1 % ID/g
Rattus norvegicus [39]
  Drug uptake: 0.11 % ID/g
Cerebellum [40]
  Drug uptake: 0.13 % ID/g
Hippocampus [41]
  Drug uptake: 0.08 % ID/g
Striatum [42]
  Drug uptake: 0.1 % ID/g
Rattus norvegicus [43]
  Drug uptake: 0.12 % ID/g
Rattus norvegicus [44]
  Drug uptake: 0.13 % ID/g
Brain [45]
  Drug uptake: 0.1 % ID/g
Blood [46]
  Drug uptake: 0.18 % ID/g
[1]
  logD: 3.2
